Columns and labels:
[1] = tested on: healthy human male subjects; settings: cited from earlier work
[2] = tested on: APP[V717I]-transgenic mice; assay: Open field activity and enriched open field; assay type: in vivo, mouse; settings: 6-mo-old mice after 3 mo of daily intranasal treatment; data not shown
[3] = tested on: human APP processing in the brain of APP[V717I]-transgenic mice; assay: Immunoblot of sAPPα and full-length APP in brain homogenates, first study; assay type: in vivo, mouse; settings: 10 μg daily intranasal, administration solution 1, 3 mo; 4-mo-old male mice
Outline: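 Male APP[V717I] mice (FVB/N background), 1 mo old, received the test compound intranasally at 10 μg/d (1 μg/μl, 5 μl/nostril), 5 d/wk for 3 mo. Vehicle: NaCl/citric acid/disodium phosphate/benzalkonium chloride water solution. Controls (n=8) received carrier alone. Hemispheres homogenized in ice-cold 20 mM Tris-HCl pH 8.5 plus protease inhibitors, then centrifuged at 100,000 g for 1 h at 4°C. sAPPα probed with 6E10 and a 35S-labeled or peroxidase-coupled secondary.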

[4] = tested on: brain mRNA levels of APP[V717I] transgenic mice; assay: Quantitative real-time RT-PCR of brain mRNA levels; assay type: in vivo, mouse; settings: 6-mo-old mice, 3 mo intranasal treatment; n=7/group

Substance: pituitary adenylate cyclase-activating polypeptide [PACAP38]
- tolerability of inhaled peptide [1]: well tolerated without systemic side-effects
- activity and exploration-related parameters, difference between the tested groups [2]: no differences
- expression level of full-length APP in the brain [3]: no influence
- ADAM10 gene expression in brain (in words) [4]: not caused by increased ADAM10 and ADAM17 gene expression
- ADAM17 gene expression in brain (in words) [4]: not caused by increased ADAM10 and ADAM17 gene expression

Source: paper PMC3157688 (The FASEB Journal, 2011)
